Screening results deposited in PubChem by SRMLSC.
A selection: hits, their analogues and other compounds. The true share with any hit is near 4.3%.
RAM network inh – blocks the yeast RAM network. S. cerevisiae dse1pr::URA3 reporter, 5-FOA growth OD615, 2 d; analog-sensitive cbk1-as2 kinase mutant strain. inhibition, % at 50 µM. actives 1.8% (n = 190,000);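 active = inhibition above a set limit, 3 SD over mean compound inhibition, cut at about 8.4% in these data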;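 also: 0% = DMSO-only wells with no growth and 100% = 10 µM 1-NA-PP1 full growth; inhibition rescues growth on 5-FOA so higher OD means more RAM inhibition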
WT yeast gro inh – growth inhibition of WT yeast, mitochondrial fusion screen; mitochondrial fusion phenotypic screen, WT strain; inhibition, % at 10 µM; actives 2.1% (n = 190,000); in the data active = inhibition above about 58%; tested in S. cerevisiae
Yeast life ext – extends the lifespan of yeast | S. cerevisiae growth with nicotinamide, OD615; deaD strain in restrictive glucose medium | inhibition of the nicotinamide effect, % at 10 µM | actives 0.68% (n = 130,000) | AID 775;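 active = inhibition above a set limit, placed 3 SD over the median of all compounds, cut at about 26% in these data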;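 also: 0% = nicotinamide-treated wells and 100% = cells grown without nicotinamide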
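Measured by: optical density (absorbance) at 615 nm; System: modified budding yeast, DeaD strain; Medium: restrictive CSMM-D dextrose medium; Timing: 4 h preincubation then 48 h treatment at 30 °C.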
BB579 growth dn – chemicals that inhibit yeast BB579 growth in restrictive medium (lifespan-shortening candidates); inhibition, % at 10 µM; AID 804; S. cerevisiae BB579 growth, OD615, 48 h; actives 0.51% (n = 140,000);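 active = inhibition above a set limit, 3 SD over the mean compound inhibition, cut at about 44% in these data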
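Assay system – yeast BB579 (DeaD) · Dosing – single compound dose of 10 µM, 0.25% DMSO final · Detection – OD615 turbidity measurement · Buffer or medium – CSMM-D restrictive synthetic medium containing dextrose (glucose) · Benchmarks – positive control amphotericin B 10 µg/mL · Incubation – 48 h exposure, 30 °C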
* = called active by the depositor; x = no result given.

SMILES	RAM network inh	WT yeast gro inh	Yeast life ext	BB579 growth dn
N#CCCn1nc(-c2ccc(Br)cc2)cc1Nc1ccccc1NC(=O)C(F)(F)F	10*	39	2	-38
COC(=O)/C(C#N)=C/c1c(Oc2cc(C)cc(C)c2)nc2c(C)cccn2c1=O	9.1*	3	2	-25
O=[N+]([O-])c1ccc(/C=N/Nc2nc(N3CCCCC3)nc(N3CCCCC3)n2)o1	-2	70*	-5	-6
OCCNc1nc(-c2ccccc2)c2cc(Cl)ccc2n1	0	6	x	x
COc1cc(SC#N)ccc1N=Cc1c(C)[nH]n(-c2ccc(Cl)cc2)c1=O	1	17	-2	-19
O=[N+]([O-])c1ccc(COc2cccc(CNc3ccc(F)cc3)c2)cc1	9.9*	48	0	-27
Cc1ccc(C(C)C)c(Oc2nnnn2-c2ccccc2)c1	0	66*	-5	-27
COc1cccc(NC(=S)N/N=C2\CC3CCC2(C)C3(C)C)c1 (centres undefined)	1	71*	x	x
FC(F)(F)c1ccccc1NC(=S)NC1CCN(Cc2ccccc2)CC1	1	-6	x	x
CN(C)S(=O)(=O)c1cccc(-n2sc3ccccc3c2=O)c1	4	67*	x	x
N/C(=N\c1nc2c(c(=O)[nH]1)CCC2)Nc1ccccc1	1	1	-4	-18
COc1ccc(-c2cc3nc(C)cc(N4CC(C)CC(C)C4)n3n2)cc1 (centres undefined)	1	70*	x	71*
Cc1cc(C(=O)CSc2nnc(-c3ccc(Cl)cc3)n2CC2CCCO2)c(C)n1C (centres undefined)	3	68*	-30	-3
CCOCc1c(C(=O)OCC(=O)Nc2ccc(C)c(S(=O)(=O)N(C)C)c2)oc2ccccc12	8.7*	-3	-4	-47
CCCCSc1ccc2nc(-c3ccc(C#N)cc3)cn2c1	1	48	-9	-17
Cc1ccc(-c2n[nH]c(=S)n2/N=C\c2ccco2)cc1	2	-13	1	-20
CCOc1ccc(C(c2c(NC(=O)c3ccccc3)sc(C)c2C)N2CCN(CCO)CC2)cc1 (centres undefined)	5	68*	1	-6
COc1cccc(NC(=O)CSc2nnc(-c3cccc(OC(C)C)c3)n2N)c1	11*	3	-6	-40
CC(=O)N1/C(=C/c2ccc(N(C)C)cc2)C(=O)c2ccccc21	-2	63*	x	x
Cc1cc([N+](=O)[O-])ccc1NCc1ccc2ccccc2c1	9.8*	3	-9	-51
Cc1ccc(C(C)C)c(OCc2ccc(C(=O)N/N=C/c3ccc(O)cc3O)cc2)c1	4	61*	-9	-17
O=C(c1c(F)c(F)c(F)c(F)c1F)N1CCN(c2cccc(C(F)(F)F)c2)CC1	5	11	-4	-30
O=C1C(Nc2ccccc2)=C/C(=N/S(=O)(=O)c2cccs2)c2ccccc21	1	99*	1	-22
O=C(NCc1ccc(F)cc1)C(=O)NCC1OCCN1S(=O)(=O)c1cccs1 (centres undefined)	4	-4	0	-34
CC1=C(C)CC(C(=O)c2ccc(C)cc2)C(C(=O)O)C1 (centres undefined)	-1	-15	30*	-10
SMILES	RAM network inh	WT yeast gro inh	Yeast life ext	BB579 growth dn
CC(NC(=O)c1ccccc1)C(c1cccs1)N1CCOCC1 (centres undefined)	0	-14	-8	-11
CC(=O)Nc1ccc(NC(=O)CCCN2C(=O)c3ccccc3C2=O)cc1	0	2	x	x
O=C(c1ccccc1)[C@H]1CC=CC[C@H]1C(=O)O	2	-9	2	-13
Cc1cc(NC(=O)CSc2nnc(-c3ccccc3)c(-c3ccccc3)n2)no1	5	18	x	x
O=C(CSc1nnc(NC(=O)C2CC2)s1)Nc1ccc2c(c1)OCCO2	3	1	x	x
Cn1cccc1CC(=O)NNC(=S)Nc1ccc(Cl)cc1Cl	2	9	-4	-10
O=C(CNc1cccc2ccccc12)N/N=C/c1ccc(C(=O)O)cc1	11*	-1	-4	-19
COc1cc(NC(=O)c2ccccc2Cl)ccc1NC(=O)c1cccs1	4	11	x	x
Cc1nc2ccccc2n1/N=C/c1ccc([N+](=O)[O-])s1	0	80*	-7	-12
CCCCSCCCNC(=S)Nc1ccccc1C	-1	73*	x	x
Cc1ccc(C(=O)Nc2nc(-c3ccccc3)c(-c3ccccc3)o2)cc1	4	69*	-2	-27
CCCc1nc2ccc(NC(C)=O)cc2c(=O)n1Cc1ccc(Cl)cc1	1	-11	x	x
CCN(CC)CCNC(=O)Cc1nn(Cc2ccccc2)c(=O)c2ccccc12	3	-1	x	x
Cc1nc(Nc2ccccc2)sc1-c1ccccc1	-2	64*	-5	-32
COc1ccc(C(=O)OCC(=O)c2ccccc2)cc1S(=O)(=O)N1CCOCC1	1	5	2	-58
Cc1ccc(C(=O)NN2C(=O)/C(=C/c3cn(C)c4ccccc34)SC2=S)cc1	6	0	3	-20
CNC(=O)c1ccccc1Sc1ccccc1C#N	2	-11	x	x
CCOc1cc(/C=C2\SC(=S)N(Nc3ccccc3)C2=O)ccc1O	3	69*	-13	-37
CCN(CC)C(C)C(=O)NCC1(c2ccccc2)CCOCC1 (centres undefined)	2	-12	x	-24
Cc1ccc(NC(=O)c2ccccc2OCC(=O)Nc2cccc(Cl)c2C)nc1	2	6	x	x
O=C(Nc1ccccc1Cl)c1ccccc1Oc1ccc(C(F)(F)F)cc1[N+](=O)[O-]	6	83*	3	-20
CCOc1nc(-c2ccccc2)ccc1-c1noc(-c2ccco2)n1	5	16	-6	-31
O=C(c1ccccc1)C1C(=O)c2ccccc2C1=O	-1	-20	27*	-9
CCCn1c(=O)c(C(=O)NCc2ccncc2)c(O)c2ccccc21	-1	13	28*	-7
O=c1[nH]c(=O)n(Cc2ccco2)c2c1C(C(F)(F)F)(C(F)(F)F)N=C(Cc1ccccc1)N2	3	62*	-2	-11
SMILES	RAM network inh	WT yeast gro inh	Yeast life ext	BB579 growth dn
Cc1nn2c(Nc3ccc(F)cc3)c3c(nc2c1-c1ccccc1)CCC3	5	13	9	-25
Cc1nc2sccn2c(=O)c1CCN1CCC(=C(c2ccc(F)cc2)c2ccc(F)cc2)CC1	0	79*	1	-27
O=[N+]([O-])c1ccc(-c2cn(-c3ccccc3)c(=S)[nH]2)cc1	10*	-7	5	-48
C=CCn1c(SCC(=O)Nc2cc(OC)c(NC(=O)c3ccco3)cc2OC)nnc1-c1ccncc1	8.6*	-25	x	-4
CN1CCC(N(C)C(=S)NC(=O)c2cc(-c3cccc(Br)c3)nc3ccccc23)CC1	-1	38	x	x
COc1ccc(C(=O)Nc2ccc(NC(=O)c3cccs3)cc2)cc1[N+](=O)[O-]	2	-16	2	-39
O=[N+]([O-])c1cc([N+](=O)[O-])c(N2CCCCCC2)cc1NCCO	1	80*	-14	-23
Cc1ccc(-n2cccc2/C=C2/C(=N)N3C(=NC2=O)SN=C3S(C)(=O)=O)cc1	8	-11	x	x
Cc1ccc(C(C[N+](=O)[O-])n2nc(C)cc2C)cc1 (centres undefined)	-1	-12	19	47*
CC(=O)N(Cc1cc(=O)[nH]c2ccccc12)c1cccc(C)c1	3	65*	-1	-30
CC(C)(C)NC(=O)Cn1c(Cl)nc2ccccc21	0	-10	x	x
